Calls of active or inactive are those of the source. No rule for the calls is given here.
Experiments:
Acinetobacter baumannii [1] = assay: Antibacterial activity against Acinetobacter baumannii ATCC 19606 using iron-deficient M9 minimal media after 15 hrs by broth microdilution assay; assay type: functional, organism-based; conditions: ATCC 19606 = CIP 70.34 = JCM 6841
How it was run: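 ATCC 19606 grown overnight at 30 °C on LB agar, washed twice and resuspended in M9 minimal medium with 0.2% casamino acids and 200 μM dipyridyl. Inoculated at A600 0.0003 in this medium plus 1 μM FeCl3. Inhibitors from DMSO at 100 μM final, in triplicate. Tetracycline (100 ng/mL) and 1% DMSO as controls. Incubated at 30 °C; A600 read at 15 h.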

Acinetobacter baumannii [2] = assay: Antibacterial activity against Acinetobacter baumannii ATCC 19606 using iron-replete M9 minimal media after 15 hrs by broth microdilution assay; assay type: functional, organism-based; conditions: ATCC 19606 = CIP 70.34 = JCM 6841
How it was run: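 ATCC 19606 grown overnight at 30 °C on LB agar, washed twice in dipyridyl-containing M9/casamino acids medium, then diluted to A600 0.0003 in M9 minimal medium with 0.2% casamino acids plus 200 μM FeCl3. Inhibitors from DMSO at 100 μM final, in triplicate. Controls were tetracycline (100 ng/mL) and 1% DMSO. Incubated at 30 °C, A600 measured at 15 h.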

[3] = Displacement of Fl-Sal-AMS from Acinetobacter baumanni BasE expressed in Escherichia coli after 30 mins by fluorescence polarization assay; set-up: species or system Acinetobacter baumannii
[4] = Displacement of Fl-Sal-AMS from Mycobacterium tuberculosis MbtA expressed in Escherichia coli after 30 mins by fluorescence polarization assay

SMILES: O=C(O)c1cc(-c2ccc(C(F)(F)F)cc2)nc2c1cnn2Cc1ccncc1
- Activity (Acinetobacter baumannii [1]): inactive
- Activity (Acinetobacter baumannii [2]): inactive

SMILES: O=C(O)c1cc(-c2ccc(F)cc2F)nc2c1cnn2Cc1ccncc1
- Kd ([3]; read-out: Kd): 0.0426 µM
- Activity (Acinetobacter baumannii [1]): inactive
- Kd [4]: 8 µM
- Activity (Acinetobacter baumannii [2]): inactive

SMILES: CN(C)c1ccc(-c2cc(C(=O)O)c3cnn(Cc4ccncc4)c3n2)cc1
- Kd ([3]; read-out: Kd): 0.628 µM
- Activity (Acinetobacter baumannii [1]): inactive
- Kd [4]: 1.7 µM
- Activity (Acinetobacter baumannii [2]): inactive

SMILES: CC(C)NC(=O)c1cc(-c2ccccc2)nc2c1cnn2Cc1ccncc1
- Kd ([3]; read-out: Kd): 0.164 µM
- Activity (Acinetobacter baumannii [1]): inactive
- Kd [4]: > 100 µM
- Activity (Acinetobacter baumannii [2]): inactive

SMILES: Cc1ccsc1-c1cc(C(=O)O)c2cnn(Cc3ccncc3)c2n1
- Kd ([3]; read-out: Kd): 0.34 µM
- Activity (Acinetobacter baumannii [1]): inactive
- Kd [4]: 19.2 µM
- Activity (Acinetobacter baumannii [2]): inactive

SMILES: CNC(=O)c1cc(-c2ccccc2)nc2c1cnn2Cc1ccncc1
- Kd ([3]; read-out: Kd): 0.42 µM
- Activity (Acinetobacter baumannii [1]): inactive
- Kd [4]: > 50 µM
- Activity (Acinetobacter baumannii [2]): inactive

SMILES: O=c1cc(-c2ccccc2)[nH]c2c1cnn2Cc1ccncc1
- Kd ([3]; read-out: Kd): > 100 µM
- Activity (Acinetobacter baumannii [1]): inactive
- Activity (Acinetobacter baumannii [2]): inactive

SMILES: O=C(O)c1cc(-c2ccc(CO)cc2)nc2c1cnn2Cc1ccncc1
- Kd ([3]; read-out: Kd): 0.247 µM
- Activity (Acinetobacter baumannii [1]): inactive
- Kd [4]: 3.7 µM
- Activity (Acinetobacter baumannii [2]): inactive

SMILES: COc1ccc(Cn2ncc3c(C(=O)O)cc(-c4ccccc4)nc32)cc1
- Kd ([3]; read-out: Kd): > 100 µM
- Activity (Acinetobacter baumannii [1]): inactive
- Activity (Acinetobacter baumannii [2]): inactive

SMILES: O=C(NC1CC1)c1cc(-c2ccccc2)nc2c1cnn2Cc1ccncc1
- Kd ([3]; read-out: Kd): 0.15 µM
- Activity (Acinetobacter baumannii [1]): inactive
- Kd [4]: > 100 µM
- Activity (Acinetobacter baumannii [2]): inactive

SMILES: Cc1ccc(-c2cc(C(=O)O)c3cnn(Cc4ccncc4)c3n2)s1
- Kd ([3]; read-out: Kd): 0.0076 µM
- Activity (Acinetobacter baumannii [1]): inactive
- Kd [4]: 2.6 µM
- Activity (Acinetobacter baumannii [2]): inactive

SMILES: O=C(O)c1cc(/C=C/c2ccccc2)nc2c1cnn2Cc1ccncc1
- Kd ([3]; read-out: Kd): 0.28 µM
- Activity (Acinetobacter baumannii [1]): inactive
- Kd [4]: 5.1 µM
- Activity (Acinetobacter baumannii [2]): inactive

SMILES: CSc1ccc(-c2cc(C(=O)O)c3cnn(Cc4ccncc4)c3n2)cc1
- Activity (Acinetobacter baumannii [1]): inactive
- Activity (Acinetobacter baumannii [2]): inactive

SMILES: NC(=O)c1cc(-c2ccccc2)nc2c1cnn2Cc1ccncc1
- Kd ([3]; read-out: Kd): 0.0668 µM
- Activity (Acinetobacter baumannii [1]): inactive
- Kd [4]: 8.57 µM
- Activity (Acinetobacter baumannii [2]): inactive

SMILES: Cc1csc(-c2cc(C(=O)O)c3cnn(Cc4ccncc4)c3n2)c1
- Kd ([3]; read-out: Kd): 0.0869 µM
- Activity (Acinetobacter baumannii [1]): inactive
- Kd [4]: 2.54 µM
- Activity (Acinetobacter baumannii [2]): inactive

SMILES: O=C(O)c1cc(-c2ccc(F)cc2)nc2c1cnn2Cc1ccncc1
- Kd ([3]; read-out: Kd): 0.028 µM
- Activity (Acinetobacter baumannii [1]): inactive
- Kd [4]: 1.89 µM
- Activity (Acinetobacter baumannii [2]): inactive

SMILES: O=C(O)c1cc(-c2ccccc2)nc2c1cnn2Cc1ccco1
- Kd ([3]; read-out: Kd): > 100 µM
- Activity (Acinetobacter baumannii [1]): inactive
- Activity (Acinetobacter baumannii [2]): inactive

SMILES: C=Cc1cc(C(=O)O)c2cnn(Cc3ccncc3)c2n1
- Kd ([3]; read-out: Kd): 1.9 µM
- Activity (Acinetobacter baumannii [1]): inactive
- Kd [4]: > 100 µM
- Activity (Acinetobacter baumannii [2]): inactive

SMILES: O=C(O)c1cc(-c2ccc(-c3ccc(Cl)nc3)nc2)nc2c1cnn2Cc1ccncc1
- Activity (Acinetobacter baumannii [1]): inactive
- Activity (Acinetobacter baumannii [2]): inactive

SMILES: O=C(O)c1cc(-c2ccccc2)cc2c1ccn2Cc1ccncc1
- Kd ([3]; read-out: Kd): 52.2 µM
- Activity (Acinetobacter baumannii [1]): inactive
- Kd [4]: 161 µM
- Activity (Acinetobacter baumannii [2]): inactive

SMILES: O=C(O)c1cc(C#Cc2ccccc2)nc2c1cnn2Cc1ccncc1
- Kd ([3]; read-out: Kd): 0.421 µM
- Activity (Acinetobacter baumannii [1]): inactive
- Kd [4]: 3 µM
- Activity (Acinetobacter baumannii [2]): inactive

SMILES: O=C(O)c1cc(-c2ccco2)nc2c1cnn2Cc1ccncc1
- Kd ([3]; read-out: Kd): 0.342 µM
- Activity (Acinetobacter baumannii [1]): inactive
- Kd [4]: 19.5 µM
- Activity (Acinetobacter baumannii [2]): inactive

SMILES: O=C(O)c1cc(-c2cccc(Cl)c2)nc2c1cnn2Cc1ccncc1
- Kd ([3]; read-out: Kd): 0.026 µM
- Activity (Acinetobacter baumannii [1]): inactive
- Kd [4]: 4.6 µM
- Activity (Acinetobacter baumannii [2]): inactive

SMILES: O=C(O)c1cc(NCc2ccccc2)nc2c1cnn2Cc1ccncc1
- Kd ([3]; read-out: Kd): 2.32 µM
- Activity (Acinetobacter baumannii [1]): inactive
- Kd [4]: 6.02 µM
- Activity (Acinetobacter baumannii [2]): inactive

SMILES: CC(C)n1ncc2c(C(=O)O)cc(-c3ccccc3)nc21
- Kd ([3]; read-out: Kd): > 500 µM
- Activity (Acinetobacter baumannii [1]): inactive
- Activity (Acinetobacter baumannii [2]): inactive

SMILES: NC(=O)c1ccc(-c2cc(C(=O)O)c3cnn(Cc4ccncc4)c3n2)cc1
- Kd ([3]; read-out: Kd): 0.288 µM
- Activity (Acinetobacter baumannii [1]): inactive
- Kd [4]: 1 µM
- Activity (Acinetobacter baumannii [2]): inactive

SMILES: COc1cc(-c2cc(C(=O)O)c3cnn(Cc4ccncc4)c3n2)ccc1C(=O)O
- Kd ([3]; read-out: Kd): 1.7 µM
- Activity (Acinetobacter baumannii [1]): inactive
- Kd [4]: 49.9 µM
- Activity (Acinetobacter baumannii [2]): inactive

SMILES: CC(=O)c1ccc(-c2cc(C(=O)O)c3cnn(Cc4ccncc4)c3n2)s1
- Activity (Acinetobacter baumannii [1]): inactive
- Activity (Acinetobacter baumannii [2]): inactive

SMILES: O=C(O)c1cc(-c2ccccc2)cc2nn(Cc3ccncc3)cc12
- Kd ([3]; read-out: Kd): 66.4 µM
- Activity (Acinetobacter baumannii [1]): inactive
- Kd [4]: 58 µM
- Activity (Acinetobacter baumannii [2]): inactive

SMILES: O=C(O)c1cc(-c2ccccc2)nc2c1cnn2Cc1cccnc1
- Kd ([3]; read-out: Kd): > 100 µM
- Activity (Acinetobacter baumannii [1]): inactive
- Activity (Acinetobacter baumannii [2]): inactive

SMILES: CC(=O)Nc1ccc(-c2cc(C(=O)O)c3cnn(Cc4ccncc4)c3n2)cc1
- Kd ([3]; read-out: Kd): 0.747 µM
- Activity (Acinetobacter baumannii [1]): inactive
- Kd [4]: 4.2 µM
- Activity (Acinetobacter baumannii [2]): inactive

SMILES: O=C(O)c1cc(-c2ccc(Cl)cc2)nc2c1cnn2Cc1ccncc1
- Activity (Acinetobacter baumannii [1]): inactive
- Activity (Acinetobacter baumannii [2]): inactive

SMILES: O=C(O)c1cc(-c2ccc([N+](=O)[O-])cc2)nc2c1cnn2Cc1ccncc1
- Activity (Acinetobacter baumannii [1]): inactive
- Activity (Acinetobacter baumannii [2]): inactive

SMILES: O=C(O)c1cc(-c2cc3ccccc3s2)nc2c1cnn2Cc1ccncc1
- Activity (Acinetobacter baumannii [1]): inactive
- Activity (Acinetobacter baumannii [2]): inactive

SMILES: CCn1ncc2c(C(=O)O)cc(-c3ccccc3)nc21
- Kd ([3]; read-out: Kd): > 500 µM
- Activity (Acinetobacter baumannii [1]): inactive
- Activity (Acinetobacter baumannii [2]): inactive

SMILES: O=C(O)c1ccc(-c2cc(C(=O)O)c3cnn(Cc4ccncc4)c3n2)cc1O
- Activity (Acinetobacter baumannii [1]): inactive
- Activity (Acinetobacter baumannii [2]): inactive

SMILES: CC(=O)c1ccc(-c2cc(C(=O)O)c3cnn(Cc4ccncc4)c3n2)cc1
- Activity (Acinetobacter baumannii [1]): inactive
- Activity (Acinetobacter baumannii [2]): inactive

SMILES: N#Cc1ccc(-c2cc(C(=O)O)c3cnn(Cc4ccncc4)c3n2)cc1
- Activity (Acinetobacter baumannii [1]): inactive
- Activity (Acinetobacter baumannii [2]): inactive

SMILES: CCCCCCCCCCCCCCCCOc1ccc(-c2cc(C(=O)O)c3cnn(Cc4ccncc4)c3n2)cc1
- Kd [3]: ND(Insoluble)
- Activity (Acinetobacter baumannii [1]): inactive
- Activity (Acinetobacter baumannii [2]): inactive

SMILES: O=C(O)c1cc(-c2ccc(Cl)nc2)nc2c1cnn2Cc1ccncc1
- Activity (Acinetobacter baumannii [1]): inactive
- Activity (Acinetobacter baumannii [2]): inactive

SMILES: O=C(O)c1cc(-c2ccccc2)nc2c1cnn2Cc1ccccc1
- Kd ([3]; read-out: Kd): > 100 µM
- Activity (Acinetobacter baumannii [1]): inactive
- Activity (Acinetobacter baumannii [2]): inactive

SMILES: COc1ccc(Cn2ncc3c(C(=O)O)cc(Nc4ccccc4)nc32)cc1
- Kd ([3]; read-out: Kd): > 100 µM
- Activity (Acinetobacter baumannii [1]): inactive
- Activity (Acinetobacter baumannii [2]): inactive

SMILES: O=C(O)c1cc(=O)[nH]c2c1cnn2Cc1ccncc1
- Kd ([3]; read-out: Kd): > 100 µM
- Activity (Acinetobacter baumannii [1]): inactive
- Activity (Acinetobacter baumannii [2]): inactive

SMILES: O=C(O)c1cc(-c2ccccc2)nc2[nH]ncc12
- Kd ([3]; read-out: Kd): > 100 µM
- Activity (Acinetobacter baumannii [1]): inactive
- Activity (Acinetobacter baumannii [2]): inactive

SMILES: CS(=O)(=O)c1ccc(-c2cc(C(=O)O)c3cnn(Cc4ccncc4)c3n2)cc1
- Activity (Acinetobacter baumannii [1]): inactive
- Activity (Acinetobacter baumannii [2]): inactive

SMILES: O=C(O)c1cc(-c2ccc(Br)cc2)nc2c1cnn2Cc1ccncc1
- Activity (Acinetobacter baumannii [1]): inactive
- Activity (Acinetobacter baumannii [2]): inactive

Reference: ChEMBL document CHEMBL2321876
